Measured values taken from ChEMBL document CHEMBL3352175, “2',6'-Dihalostyrylanilines, pyridines, and pyrimidines for the inhibition of the catalytic subunit of methionine S-adenosyltransferase-2” (J Med Chem, 2014).
Activity calls are given as the source filed them. The rule behind the calls is not given here.

Experiments:
[1] = Antiproliferative activity against human LS 174T cells by cell viability analyzer; assay type: functional, cell-based; conditions: LS174T
Procedure, shortened: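 LS174T colon cancer cells seeded at 3 × 10^4 cells/mL, treated next day with compounds at 1–300 nM (freshly made DMSO stocks diluted in buffer). Proliferation read by automated cell viability counting. Triplicate at each concentration; IC50 from concentration–response curves by nonlinear regression one-site fit.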

[2] = molecular target: S-adenosylmethionine synthase isoform type-2 (Homo sapiens) (UniProt P31153); assay: Inhibition of recombinant His-tagged MAT2A (unknown origin) using L-methionine and ATP at 30 uM
Chain of S-adenosylmethionine synthase isoform type-2 (Homo sapiens) (P31153 whole entry, looked up, canonical isoform): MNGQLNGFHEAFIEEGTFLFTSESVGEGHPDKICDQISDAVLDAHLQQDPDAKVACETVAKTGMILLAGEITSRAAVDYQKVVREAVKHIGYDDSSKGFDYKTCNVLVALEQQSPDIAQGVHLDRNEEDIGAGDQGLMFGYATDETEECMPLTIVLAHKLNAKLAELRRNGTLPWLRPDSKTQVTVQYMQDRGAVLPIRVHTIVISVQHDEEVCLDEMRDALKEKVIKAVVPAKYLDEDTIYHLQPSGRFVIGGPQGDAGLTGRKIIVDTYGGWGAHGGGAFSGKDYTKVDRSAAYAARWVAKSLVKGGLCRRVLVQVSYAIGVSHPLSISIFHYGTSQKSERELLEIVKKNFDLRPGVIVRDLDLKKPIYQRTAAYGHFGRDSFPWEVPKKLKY
Procedure, shortened: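 Purified His-tagged MAT2A holoenzyme (3 μg) preincubated with compound (30 μM final) 10 min at room temperature, then given L-methionine (50 μM) and ATP (50 μM) in 50 mM Tris pH 8.0, 50 mM KCl, MgCl2; 25 min at room temperature. Released Pi measured by malachite green absorbance at 635 nm; triplicate; activity expressed relative to reference lead.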

[3] = molecular target: Voltage-gated inwardly rectifying potassium channel KCNH2 (Homo sapiens, UniProt Q12809); assay: Inhibition of human ERG over-expressed in HEK293 cell membrane by [3H]dofetilide binding assay; assay type: cell membranes
Chain of Voltage-gated inwardly rectifying potassium channel KCNH2 (Q12809 whole entry): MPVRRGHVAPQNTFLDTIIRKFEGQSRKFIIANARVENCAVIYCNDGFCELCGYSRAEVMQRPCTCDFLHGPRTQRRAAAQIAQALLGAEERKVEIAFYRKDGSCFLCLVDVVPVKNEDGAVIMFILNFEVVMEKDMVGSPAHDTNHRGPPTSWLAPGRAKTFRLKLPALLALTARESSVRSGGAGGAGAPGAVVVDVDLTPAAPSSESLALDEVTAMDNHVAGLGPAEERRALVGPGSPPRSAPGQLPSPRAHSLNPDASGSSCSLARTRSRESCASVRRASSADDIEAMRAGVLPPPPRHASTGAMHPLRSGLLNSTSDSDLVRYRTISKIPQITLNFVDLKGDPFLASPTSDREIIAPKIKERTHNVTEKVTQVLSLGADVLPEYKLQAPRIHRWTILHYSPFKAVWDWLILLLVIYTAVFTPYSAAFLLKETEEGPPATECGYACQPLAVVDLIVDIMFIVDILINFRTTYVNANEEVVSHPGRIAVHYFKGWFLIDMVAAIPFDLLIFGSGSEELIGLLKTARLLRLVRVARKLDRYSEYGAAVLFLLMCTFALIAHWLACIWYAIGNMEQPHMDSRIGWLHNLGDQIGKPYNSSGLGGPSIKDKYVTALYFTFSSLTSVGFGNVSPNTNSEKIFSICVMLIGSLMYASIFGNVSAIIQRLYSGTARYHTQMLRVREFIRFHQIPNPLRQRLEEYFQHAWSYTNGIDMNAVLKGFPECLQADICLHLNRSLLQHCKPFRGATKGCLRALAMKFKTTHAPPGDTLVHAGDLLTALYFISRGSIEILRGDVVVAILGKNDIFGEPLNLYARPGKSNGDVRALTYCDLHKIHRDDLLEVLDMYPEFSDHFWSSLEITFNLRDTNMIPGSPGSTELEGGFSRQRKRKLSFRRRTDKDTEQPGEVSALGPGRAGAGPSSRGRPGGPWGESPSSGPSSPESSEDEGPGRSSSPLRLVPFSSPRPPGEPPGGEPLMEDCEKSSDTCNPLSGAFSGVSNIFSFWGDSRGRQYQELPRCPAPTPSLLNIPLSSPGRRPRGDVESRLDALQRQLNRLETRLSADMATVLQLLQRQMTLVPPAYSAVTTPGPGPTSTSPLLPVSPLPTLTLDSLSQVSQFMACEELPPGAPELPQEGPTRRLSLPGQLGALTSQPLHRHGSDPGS

[4] = Ratio of IC50 for human ERG to IC50 for inhibition of human LS174T cell proliferation

Compound	IC50 [1] [nM]	inhibition [2]	IC50 [3] [nM]	Ratio IC50 [4]
CCNc1ccc(/C=C/c2c(F)cccc2F)cn1	31.3	–	–	–
CN(C)c1ccc(/C=C/c2c(F)cccc2F)cn1	13.3	Active	–	–
CNc1ccc(/C=C/c2c(Cl)cccc2Cl)cc1	50.1	Active	–	–
CN(C)c1ccc(/C=C/c2c(F)cccc2Cl)nc1	20.4	Active	20700	1000
CNc1ccc(/C=C/c2c(F)cccc2F)cc1	7.6	Active	49100	6500
CCNc1ncc(/C=C/c2c(F)cccc2F)cn1	> 200	–	–	–
CN(C)c1ncc(/C=C/c2c(F)cccc2Cl)cn1	> 200	–	–	–
CNc1ncc(/C=C/c2c(F)cccc2Cl)cn1	> 200	–	–	–
CN(C)c1ccc(/C=C/c2c(Cl)cccc2Cl)cc1	214	Active	–	–
CN(C)c1ccc(/C=C/c2c(F)cccc2F)nc1	57.9	Active	21100	400
CN(C)c1ccc(/C=C/c2c(Cl)cccc2Cl)nc1	59.5	Active	–	–
CN(C)c1ncc(/C=C/c2c(Cl)cccc2Cl)cn1	> 200	–	–	–
CN(C)c1ccc(/C=C/c2c(F)cccc2Cl)cn1	4.7	Active	59500	12700
CNc1ncc(/C=C/c2c(Cl)cccc2Cl)cn1	> 200	–	–	–
CN(C)c1ccc(/C=C/c2c(F)cccc2Cl)cc1	19.2	Active	–	–
CNc1ncc(/C=C/c2c(F)cccc2F)cn1	> 200	Active	–	–
CN(C)c1ccc(/C=C/c2c(F)cccc2F)cc1	26.9	Active	–	–
CN(C)c1ncc(/C=C/c2c(F)cccc2F)cn1	> 200	Active	40500	500
CNc1ccc(/C=C/c2c(F)cccc2F)cn1	30.1	–	–	–
CNc1ccc(/C=C/c2c(Cl)cccc2Cl)cn1	19.6	–	–	–
CNc1ccc(/C=C/c2c(F)cccc2Cl)cc1	7.6	Active	49800	6600
CCNc1ccc(/C=C/c2c(F)cccc2F)cc1	200	–	–	–
CN(C)c1ccc(/C=C/c2c(Cl)cccc2Cl)cn1	30.1	Active	–	–
CNc1ccc(/C=C/c2c(F)cccc2Cl)cn1	4	Active	19900	5000
